We go through eleven molecules from ChEMBL document CHEMBL5131470, “Structure-activity and structure-property relationship studies of spirocyclic chromanes with antimalarial activity” (Bioorg Med Chem, 2022).

Data set [1] is described as follows: Octanol-water distribution coefficient, logD of the compound at pH 7.4 by HPLC-based analysis. Format: physicochemical.
The nature of data set [2]: Selectivity index, ratio of EC50 for cytotoxicity against human HepG2 cells to EC50 for antimalarial activity against chloroquine-resistant Plasmodium falciparum Dd2. Format: toxicity, cell-based. To be noted: read-out: Ratio EC50. In outline: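 Human HepG2 hepatoma cells were seeded at 2,500 cells/well and grown 24 h. Serial dilutions of compound (0–40 μM) were then added for another 48 h. […] SI = EC50(HepG2)/EC50(Dd2).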

A short description of data set [3]: Aqueous solubility of the compound at pH 2 by HPLC analysis. Format: physicochemical. To be noted: aqueous solution. The method, boiled down:
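Aqueous solubility was measured at pH 2.0 with an in-house HPLC assay. Values are reported as bins: ≤10 μM, 10–20 μM, 20–40 μM, 40–80 μM and ≥80 μM.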

Data set [4] relates to Plasmodium falciparum. The data set can be described thus: Antimalarial activity against chloroquine-resistant Plasmodium falciparum Dd2 assessed as inhibition of parasite growth incubated for 72 hrs by SYBR green I-based DNA quantification assay. Format: functional, organism-based. Conditions: Dd2, 72 h.
For data set [5], the system named is Plasmodium falciparum. The data set can be described thus: Antiplasmodial activity against artemisinin-resistant Plasmodium falciparum ARC08-022 assessed as inhibition of parasite growth incubated for 48 hrs by time zero-[3H]hypoxanthine incorporation assay. Format: functional, organism-based.
In data set [6] the test system is Plasmodium falciparum. Put plainly: Antiplasmodial activity against chloroquine-sensitive Plasmodium falciparum D6 assessed as inhibition of parasite growth incubated for 48 hrs by time zero-[3H]hypoxanthine incorporation assay. The class given is functional, organism-based.
Data set [7] can be described thus: Aqueous solubility of the compound at pH 6.5. Conditions: aqueous solution.
A short description of data set [8]: Cytotoxicity against human HepG2 cells assessed as reduction in cell viability incubated for 48 hrs by MTS assay. The class given is toxicity, cell-based. In outline: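 HepG2 human hepatoma cells were seeded at 2,500 cells/well in 384-well plates and incubated 24 h. Serial compound dilutions (0–40 μM range) were added, then cells were incubated a further 48 h.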

Data set [9] is described as follows: Octanol-water distribution coefficient, logD of the compound at pH 3 by HPLC-based analysis. Format: physicochemical.
For data set [10], the system named is Plasmodium falciparum. The data set can be described thus: Selectivity for antiplasmodial activity for chloroquine-sensitive Plasmodium falciparum 3D7 over antiplasmodial activity against chloroquine-sensitive Plasmodium falciparum D6. The class given is functional.
Data set [11] concerns Plasmodium falciparum. The data set can be described thus: Selectivity for antiplasmodial activity for chloroquine-sensitive Plasmodium falciparum 3D7 over antiplasmodial activity against artemisinin-resistant Plasmodium falciparum ARC08-022. The class given is functional.
Data set [12] has as its system Plasmodium falciparum. Put plainly: Selectivity for antiplasmodial activity for chloroquine-resistant Plasmodium falciparum Dd2 over antiplasmodial activity against chloroquine-sensitive Plasmodium falciparum D6. Format: functional.
The subject of data set [13] is Plasmodium falciparum. Put plainly: Selectivity for antiplasmodial activity for chloroquine-resistant Plasmodium falciparum Dd2 over antiplasmodial activity against artemisinin-resistant Plasmodium falciparum ARC08-022. The class given is functional.

Structures are written as SMILES. Values after ≈ are worked out from the molar mass of the structure shown.

`O=C1CC2(CCN(CCc3ccc(F)c(F)c3)CC2)Oc2c1ccc1ccccc21`: the logD in data set [1] worked out at 3.81; in data set [9], 2.56. In addition, in [2], the selectivity ratio was 4. Moreover, the results for the solubility in data set [3] and in [7] were at least 80 µM and 10 µM (≈ 4.07 µg/mL), respectively. For the same molecule, the EC50 in the data set with Plasmodium falciparum [4] is over 2500 nM; in the data set on Plasmodium falciparum [5] it was 860 nM; with Plasmodium falciparum [6] it was 260 nM. In data set [8], the EC50 at 48 h is over 20000 nM.
As to `OC(CN1CCC2(CC1)CC(O)c1ccc3ccccc3c1O2)c1ccc(F)c(F)c1` (stereo unspecified), the Selectivity ratio with Plasmodium falciparum [10], with Plasmodium falciparum [11], with Plasmodium falciparum [12] and in the data set on Plasmodium falciparum [13] was 3 in each case. In addition, the selectivity ratio in data set [2] was over 53.3. Further, the 50% effective concentration (EC50) was 320 nM with Plasmodium falciparum [4], 1810 nM in the data set on Plasmodium falciparum [5] and 1480 nM in the data set with Plasmodium falciparum [6]. Also, in data set [8], the EC50 at 48 h is over 20000 nM.
Take `OC1CC2(CCN(CCc3ccc(Cl)c(Cl)c3)CC2)Oc2c1ccc1ccccc21` (stereo unspecified): the EC50 came to 2100 nM in the data set with Plasmodium falciparum [4], 2010 nM in the data set with Plasmodium falciparum [5] and 1320 nM in the data set on Plasmodium falciparum [6].
For `OC1CC2(CCNCC2)Oc2c1ccc1ccccc21` (stereo unspecified), the logD amounted to 2.46 in data set [1] and 2.04 in data set [9]. For the same molecule, the selectivity ratio in data set [2] is over 54.5. Further, the solubility was 40 µM (≈ 10.8 µg/mL) in data set [3] and at most 10 µM in data set [7]. The EC50 with Plasmodium falciparum [4] was found to be 510 nM. In addition, in data set [8], the EC50 at 48 h was over 20000 nM.
For `OC(CN1CCC2(CCc3ccc4ccccc4c3O2)CC1)c1ccc(F)c(F)c1` (stereo unspecified), the logD stood at 4 in data set [1] and 3.05 in [9]. For the same molecule, the selectivity ratio in data set [2] is over 10.4. Further, the solubility in [3] was 40 µM (≈ 16.4 µg/mL); in data set [7], at most 10 µM. Also, the EC50 came to 530 nM in the data set with Plasmodium falciparum [4], 970 nM in the data set with Plasmodium falciparum [5] and 310 nM in the data set on Plasmodium falciparum [6]. Moreover, the EC50 at 48 h in data set [8] was over 20000 nM.
Regarding `O=C1CC2(CCN(CCC3CCCCC3)CC2)Oc2c1ccc1ccccc21`, the logD in data set [1] came to 4.5; in [9], 2.99. Further, in [2], the selectivity ratio was 31.2. Further, the figures for the solubility in data set [3] and in data set [7] were 20 µM (≈ 7.55 µg/mL) and 10 µM (≈ 3.78 µg/mL), respectively. Moreover, the half-maximal effective concentration (EC50) with Plasmodium falciparum [4] was found to be 710 nM. In addition, the EC50 at 48 h in [8] amounted to 16000 nM.
`c1ccc2c3c(ccc2c1)CCC1(CCNCC1)O3`: the logD is reported as 2.33 in [1] and 1.97 in [9]. Further, the selectivity ratio in [2] is 4. Moreover, the figures for the solubility in data set [3] and in data set [7] were 40 µM (≈ 10.1 µg/mL) and 20 µM (≈ 5.07 µg/mL), respectively. In the data set with Plasmodium falciparum [4], the EC50 was over 2500 nM. In addition, in data set [8], the EC50 at 48 h was over 20000 nM.
On to `CCN1CCC2(CC1)CC(=O)c1ccc3ccccc3c1O2`, for which the logD in data set [1] was determined as 2.19; in data set [9] it was 1.65. Further, the selectivity ratio in data set [2] stood at 4.7. For the same molecule, the solubility in data set [3] and in [7] was at least 80 µM throughout. In the data set on Plasmodium falciparum [4], the EC50 was over 2500 nM. Moreover, the EC50 at 48 h in data set [8] was 18000 nM.
Take `OC1CC2(CCN(CCC3CCCCC3)CC2)Oc2c1ccc1ccccc21` (stereo unspecified): the logD in [1] stood at 3.54; in [9], 2.97. Further, the selectivity ratio in data set [2] worked out at 35.1. Also, the solubility in data set [3] was determined as 40 µM (≈ 15.2 µg/mL); in data set [7], 20 µM (≈ 7.59 µg/mL). Moreover, the EC50 turned out to be 500 nM in the data set on Plasmodium falciparum [4], 630 nM in the data set with Plasmodium falciparum [5] and 500 nM in the data set with Plasmodium falciparum [6]. Moreover, the EC50 at 48 h in [8] was determined as 14000 nM.
Turning to `O=C(CN1CCC2(CC1)CC(O)c1ccc3ccccc3c1O2)c1ccc(F)c(F)c1` (stereo unspecified), the results for the logD in [1] and in [9] were 0.89 and 1.53, respectively. In addition, the selectivity ratio in data set [2] is under 6.7. Besides, the solubility in data set [3] and in data set [7] was 20 µM (≈ 8.47 µg/mL) throughout. Further, in the data set with Plasmodium falciparum [4], the EC50 was over 2500 nM. The EC50 at 48 h in data set [8] stood at 33000 nM.
For `CCN1CCC2(CC1)CC(O)c1ccc3ccccc3c1O2` (stereo unspecified), the logD in data set [1] is listed as 1.88; in [9], 1.51. For the same molecule, the selectivity ratio in [2] came to 3.2. Besides, the solubility in data set [3] and in data set [7] was 20 µM (≈ 5.95 µg/mL) each time. The EC50 in the data set with Plasmodium falciparum [4] is over 2500 nM. The EC50 at 48 h in [8] came to 16000 nM.

Usually logD stands for the decadic logarithm of the distribution of all forms, ionised or not, between an organic phase and buffer at a given pH. The low end stands for lower lipophilicity, the high end for higher lipophilicity. Usually solubility stands for the dissolved amount per volume that the medium holds. One may read the EC50 as the concentration needed to bring the measured effect to its halfway point.
